According to ChEMBL document CHEMBL2040727, “Substituted thiazoles VI. Synthesis and antitumor activity of new 2-acetamido- and 2 or 3-propanamido-thiazole analogs” (2012):

Experiments:
Format in all cases: functional
K562 = test: Growth inhibition of human K562 cells at 10 uM after 48 hrs by coulter counter analysis; conditions: K562, 48 h, read-out: GI
Method in brief: (§1)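 Single-dose NCI 60-line panel screen of test compounds. Cells grown in RPMI 1640 with 10% FBS. Compounds dissolved in DMSO, then diluted in phosphate buffer saline (final DMSO below 1%). Wells run in duplicate at 6 × 10⁴ cells/ml. Controls held PBS and DMSO at matching dilutions. Incubation 48 h at 37 °C under humidified 5% CO2. Cells diluted tenfold in saline and counted by Coulter counter. Percent growth inhibition taken from mean-graph of treated-cell growth.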

A549 = test: Growth inhibition of human A549/ATCC cells at 10 uM after 48 hrs by coulter counter analysis; conditions: A549, 48 h, read-out: GI; method in brief: as §1
EKVX = test: Growth inhibition of human EKVX cells at 10 uM after 48 hrs by coulter counter analysis; conditions: read-out: GI; method in brief: as §1
HOP-62 = test: Growth inhibition of human HOP62 cells at 10 uM after 48 hrs by coulter counter analysis; conditions: HOP-62, 48 h, read-out: GI; method in brief: as §1
HOP-92 = test: Growth inhibition of human HOP92 cells at 10 uM after 48 hrs by coulter counter analysis; conditions: HOP-92, 48 h, read-out: GI; method in brief: as §1
NCI-H226 = test: Growth inhibition of human NCI-H226 cells at 10 uM after 48 hrs by coulter counter analysis; conditions: NCI-H226, 48 h, read-out: GI; method in brief: as §1
NCI-H460 = test: Growth inhibition of human NCI-H460 cells at 10 uM after 48 hrs by coulter counter analysis; conditions: NCI-H460, 48 h, read-out: GI; method in brief: as §1
NCI-H522 = test: Growth inhibition of human NCI-H522 cells at 10 uM after 48 hrs by coulter counter analysis; conditions: NCI-H522, 48 h, read-out: GI; method in brief: as §1
HCC 2998 = test: Growth inhibition of human HCC2998 cells at 10 uM after 48 hrs by coulter counter analysis; conditions: HCC 2998, 48 h, read-out: GI; method in brief: as §1
HT-29 = test: Growth inhibition of human HT-29 cells at 10 uM after 48 hrs by coulter counter analysis; conditions: HT-29, 48 h, read-out: GI; method in brief: as §1
KM12 = test: Growth inhibition of human KM12 cells at 10 uM after 48 hrs by coulter counter analysis; conditions: KM12, 48 h, read-out: GI; method in brief: as §1
SF-539 = test: Growth inhibition of human SF539 cells at 10 uM after 48 hrs by coulter counter analysis; conditions: SF-539, 48 h, read-out: GI; method in brief: as §1
SNB-19 = test: Growth inhibition of human SNB19 cells at 10 uM after 48 hrs by coulter counter analysis; conditions: SNB-19, 48 h, read-out: GI; method in brief: as §1
SNB-75 = test: Growth inhibition of human SNB75 cells at 10 uM after 48 hrs by coulter counter analysis; conditions: SNB-75, 48 h, read-out: GI
Method in brief: (§2)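 Single-dose screen in the NCI 60 cell line panel. Cells grown in RPMI 1640 with 10% FBS. Compounds dissolved in DMSO and diluted in phosphate buffered saline, final DMSO under 1%. Duplicate wells seeded from culture at 6 × 10⁴ cells/ml. Incubated 48 h at 37 °C, humidified, 5% CO2. Cells diluted tenfold in saline and Coulter-counted. Percent growth inhibition computed against PBS/DMSO controls.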

LOX IMVI = test: Growth inhibition of human LOXIMVI cells at 10 uM after 48 hrs by coulter counter analysis; conditions: read-out: GI; method in brief: as §1
MDA-MB-435 = test: Growth inhibition of human MDA-MB-435 cells at 10 uM after 48 hrs by coulter counter analysis; conditions: MDA-MB-435, 48 h, read-out: GI; method in brief: as §1
SK-MEL-2 = test: Growth inhibition of human SK-MEL-2 cells at 10 uM after 48 hrs by coulter counter analysis; conditions: SK-MEL-2, 48 h, read-out: GI; method in brief: as §1
SK-MEL-28 = test: Growth inhibition of human SK-MEL-28 cells at 10 uM after 48 hrs by coulter counter analysis; conditions: SK-MEL-28, 48 h, read-out: GI; method in brief: as §1
SK-MEL-5 = test: Growth inhibition of human SK-MEL-5 cells at 10 uM after 48 hrs by coulter counter analysis; conditions: SK-MEL-5, 48 h, read-out: GI; method in brief: as §1
OVCAR-3 = test: Growth inhibition of human OVCAR3 cells at 10 uM after 48 hrs by coulter counter analysis; conditions: OVCAR-3, 48 h, read-out: GI; method in brief: as §1
OVCAR-4 = test: Growth inhibition of human OVCAR4 cells at 10 uM after 48 hrs by coulter counter analysis; conditions: OVCAR-4, 48 h, read-out: GI; method in brief: as §1
OVCAR-5 = test: Growth inhibition of human OVCAR5 cells at 10 uM after 48 hrs by coulter counter analysis; conditions: OVCAR-5, 48 h, read-out: GI; method in brief: as §1
OVCAR-8 = test: Growth inhibition of human OVCAR8 cells at 10 uM after 48 hrs by coulter counter analysis; conditions: OVCAR-8, 48 h, read-out: GI; method in brief: as §1
[1] = Growth inhibition of human NCI-ADR-RES cells at 10 uM after 48 hrs by coulter counter analysis; conditions: read-out: GI; method in brief: as §1
786-0 = test: Growth inhibition of human 786-0 cells at 10 uM after 48 hrs by coulter counter analysis; conditions: 786-0, 48 h, read-out: GI; method in brief: as §1
A498 = test: Growth inhibition of human A498 cells at 10 uM after 48 hrs by coulter counter analysis; conditions: A498, 48 h, read-out: GI; method in brief: as §1
ACHN = test: Growth inhibition of human ACHN cells at 10 uM after 48 hrs by coulter counter analysis; conditions: read-out: GI; method in brief: as §1
CAKI-1 = test: Growth inhibition of human Caki1 cells at 10 uM after 48 hrs by coulter counter analysis; conditions: CAKI-1, 48 h, read-out: GI; method in brief: as §1
SN12C = test: Growth inhibition of human SN12C cells at 10 uM after 48 hrs by coulter counter analysis; conditions: read-out: GI; method in brief: as §1
UO-31 = test: Growth inhibition of human UO31 cells at 10 uM after 48 hrs by coulter counter analysis; conditions: UO-31, 48 h, read-out: GI; method in brief: as §2
MDA-MB-231 = test: Growth inhibition of human MDA-MB-231 cells at 10 uM after 48 hrs by coulter counter analysis; conditions: MDA-MB-231, 48 h, read-out: GI; method in brief: as §1
BT-549 = test: Growth inhibition of human BT549 cells at 10 uM after 48 hrs by coulter counter analysis; conditions: BT-549, 48 h, read-out: GI; method in brief: as §1
T47D = test: Growth inhibition of human T47D cells at 10 uM after 48 hrs by coulter counter analysis; conditions: read-out: GI; method in brief: as §2
MDA-MB-468 = test: Growth inhibition of human MDA-MB-468 cells at 10 uM after 48 hrs by coulter counter analysis; conditions: MDA-MB-468, 48 h, read-out: GI; method in brief: as §1

Row | SMILES | inhibition of growth at 10 µM (K562) [%] | inhibition of growth at 10 µM (A549) [%] | inhibition of growth at 10 µM (EKVX) [%] | inhibition of growth at 10 µM (HOP-62) [%] | inhibition of growth at 10 µM (HOP-92) [%] | inhibition of growth at 10 µM (NCI-H226) [%] | inhibition of growth at 10 µM (NCI-H460) [%] | inhibition of growth at 10 µM (NCI-H522) [%] | inhibition of growth at 10 µM (HCC 2998) [%] | inhibition of growth at 10 µM (HT-29) [%] | inhibition of growth at 10 µM (KM12) [%] | inhibition of growth at 10 µM (SF-539) [%] | inhibition of growth at 10 µM (SNB-19) [%] | inhibition of growth at 10 µM (SNB-75) [%] | inhibition of growth at 10 µM (LOX IMVI) [%] | inhibition of growth at 10 µM (MDA-MB-435) [%] | inhibition of growth at 10 µM (SK-MEL-2) [%] | inhibition of growth at 10 µM (SK-MEL-28) [%] | inhibition of growth at 10 µM (SK-MEL-5) [%] | inhibition of growth at 10 µM (OVCAR-3) [%] | other results
1 | CCOC(=O)c1sc(NC(=O)C(C)N(CC)CC)nc1C (stereo not drawn) | < 10 | < 10 | < 10 | < 10 | < 10 | < 10 | < 10 | < 10 | < 10 | < 10 | < 10 | < 10 | < 10 | 16.4 | < 10 | < 10 | < 10 | < 10 | < 10 | < 10 | inhibition of growth at 10 µM (OVCAR-4): < 10%; inhibition of growth at 10 µM (OVCAR-5): < 10%; inhibition of growth at 10 µM (OVCAR-8): < 10%; inhibition of growth at 10 µM [1]: < 10%; inhibition of growth at 10 µM (786-0): < 10%; inhibition of growth at 10 µM (A498): < 10%; inhibition of growth at 10 µM (ACHN): < 10%; inhibition of growth at 10 µM (CAKI-1): 12%; inhibition of growth at 10 µM (SN12C): < 10%; inhibition of growth at 10 µM (UO-31): < 10%; inhibition of growth at 10 µM (MDA-MB-231): < 10%; inhibition of growth at 10 µM (BT-549): < 10%; inhibition of growth at 10 µM (T47D): < 10%; inhibition of growth at 10 µM (MDA-MB-468): < 10%
2 | CCOC(=O)c1sc(NC(=O)C(C)N2CCCCC2)nc1C (stereo not drawn) | < 10 | < 10 | < 10 | < 10 | < 10 | < 10 | < 10 | < 10 | < 10 | < 10 | < 10 | < 10 | < 10 | < 10 | < 10 | < 10 | < 10 | < 10 | < 10 | < 10 | inhibition of growth at 10 µM (OVCAR-4): < 10%; inhibition of growth at 10 µM (OVCAR-5): < 10%; inhibition of growth at 10 µM (OVCAR-8): < 10%; inhibition of growth at 10 µM [1]: < 10%; inhibition of growth at 10 µM (786-0): < 10%; inhibition of growth at 10 µM (A498): < 10%; inhibition of growth at 10 µM (ACHN): < 10%; inhibition of growth at 10 µM (CAKI-1): 12.2%; inhibition of growth at 10 µM (SN12C): < 10%; inhibition of growth at 10 µM (UO-31): 13.4%; inhibition of growth at 10 µM (MDA-MB-231): < 10%; inhibition of growth at 10 µM (BT-549): < 10%; inhibition of growth at 10 µM (T47D): < 10%; inhibition of growth at 10 µM (MDA-MB-468): < 10%
